According to ChEMBL document CHEMBL1131066, “2-Substituted aminopyrido[2,3-d]pyrimidin-7(8H)-ones. structure-activity relationships against selected tyrosine kinases and in vitro and in vivo anticancer activity” (J Med Chem, 1998):

Key:
COLO 205 [1] = test: Difference in days for treated (T)and control (C) COLO 205 cell tumors to reach 750 mg in mice at […] peroral dose, days 9-23 administration; assay type: functional, Mus musculus; conditions: route oral
Mus musculus [2] = test: Weight change in PDGF-transfected mouse fibroblasts in mice at 12 mg/kg peroral dose, days 1-15 administration; assay type: functional; conditions: route oral
In short: (§1)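 Tumor-bearing nude mice (NCr nu/nu, 18–22 g, 6–8 per group) were implanted in the right axilla with tumor fragments on day 0 and dosed by average cage weight. Vehicle was 50 mM sodium lactate pH 4.0, or 0.5% methyl cellulose suspension; cisplatin was given in saline. Host body weight change is given as the maximum treatment-related weight loss.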

SK-OV-3 [3] = test: Weight change of SK-OV-3 cell tumors in mice at […] peroral dose, days 15-29 administration; assay type: functional, organism-based; parameters: dose 8.9 mg/kg
[4] = target: Platelet-derived growth factor receptor beta (Mus musculus, UniProt P05622); test: Inhibitory concentration was evaluated against Platelet-derived growth factor receptor beta (PDGFr) tyrosine kinase
[5] = target: Proto-oncogene tyrosine-protein kinase Src (Gallus gallus, UniProt P00523); test: Inhibition of avian c-Src tyrosine kinase
COLO 205 [6] = test: Weight change of COLO 205 cell tumors in mice at […] peroral dose, days 9-23 administration; assay type: functional, organism-based; parameters: dose 8.9 mg/kg; conditions: Mus musculus
A-431 [7] = test: Ratio of treated and control A431 cell tumor mass in mice at 5 mg/kg peroral dose, days 7-21 administration; assay type: functional, Mus musculus; conditions: route oral
In short: (§2)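 Nude mice (NCr nu/nu), 6–8 per group, 18–22 g, tumor fragments implanted in right axilla on day 0 (A431, C6, MCF-7, or NIH3T3 carrying human PDGF receptor), dosed by average cage weight; vehicle 50 mM sodium lactate buffer pH 4.0 unless suspended in 0.5% methyl cellulose. %T/C = median treated/median control tumor mass ×100, last therapy day.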

COLO 205 [8] = test: Net reduction in tumor burden between first and last treatments of COLO 205 cell tumors in mice at […] peroral dose, days 9-23 administration; assay type: functional, Mus musculus; conditions: route oral
Mus musculus [9] = test: Net reduction in tumor burden between the first and last treatments of PDGF-transfected fibroblast cells in mice at 12 mg/kg peroral dose, days 1-15 administration; assay type: functional; conditions: route oral
In short: (§3)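 NCr nu/nu nude mice (18–22 g, 6–8 per group, randomized) had tumor fragments, kept by serial passage in nude mice, implanted in the right axilla on day 0. Mice were dosed by average cage weight on the listed days, over a range from toxic to ineffective doses. Vehicle was 50 mM sodium lactate pH 4.0 or 0.5% methyl cellulose suspension. Net log cell kill was taken between first and last treatments.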

[10] = target: Platelet-derived growth factor receptor (PDGFr) (Rattus norvegicus, UniProt P20786+Q05030); test: Inhibition of PDGF-induced autophosphorylation of PDGF-R in C6 cells
C6 [11] = test: C6 cell growth in soft agar with continuous treatment; assay type: functional, cell-based, Rattus norvegicus; conditions: Rattus norvegicus, C6
In short: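 C6 rat glioma cells (F10 Ham's with 15% horse serum, 2.5% fetal calf serum) exposed 3 days to a concentration series, then plated in soft agar with compound still present at the same concentration; colonies stained and counted after two weeks. IC50; mean of two experiments, each in duplicate.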

COLO 205 [12] = test: Ratio of treated and control COLO 205 cell tumor mass in mice at […] peroral dose, days 9-23 administration; assay type: functional, Mus musculus; conditions: route oral
NIH3T3 [13] = test: Inhibition of NIH3T3 proliferation by sulforhodamine B assay; assay type: functional, cell-based, Mus musculus; conditions: Mus musculus, NIH3T3
HT-29 [14] = test: Weight change of HT-29 cell tumors in mice at […] peroral dose, days 15-29 administration; assay type: functional, organism-based; parameters: dose 8.3 mg/kg; conditions: Mus musculus
C6 [15] = test: Inhibition of C6 cell proliferation in sulforhodamine B assay; assay type: functional, cell-based, Rattus norvegicus; conditions: Rattus norvegicus, C6
In short: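 C6 rat glioma cells (F10 Ham's, 15% horse serum, 2.5% fetal calf serum) seeded and allowed 24 h to attach, then given serial 2-fold compound dilutions; 4 d at 37 °C, 5% CO2; growth read by sulforhodamine B staining. IC50; mean of two experiments, each in triplicate.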

HT-29 [16] = test: Difference in days for treated (T) and control (C) HT-29 cell tumors to reach 750 mg in mice at […] peroral dose, days 15-29 administration; assay type: functional, Mus musculus; conditions: route oral
NIH3T3 [17] = test: Growth of NIH3T3 cell colonies in soft agar with discontinued treatment; assay type: functional, cell-based; conditions: Mus musculus
In short: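 PDGF-B-transfected NIH3T3 (NIH3T3/PDGF) cells exposed 3 days to a concentration series, washed free of inhibitor, plated in drug-free soft agar; colonies stained and counted after two weeks. IC50; mean of two experiments, each in duplicate.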

MCF7 [18] = test: Weight change for MCF-7 cell tumors in mice at 5 mg/kg peroral dose, days 1-15 administration; assay type: functional, organism-based; parameters: dose 5 mg/kg; conditions: Mus musculus; in short: as §1
[19] = target: Fibroblast growth factor receptor 1 (Homo sapiens, UniProt P11362); test: Inhibition of fibroblast growth factor receptor (FGFr)
In short: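 Recombinant kinases (PDGFr-β, FGFr-1, c-Src), enzyme inhibition IC50. Mean of at least two separate determinations, each done in triplicate; replicate values typically varied under 30%.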

C6 [20] = test: Ratio of treated and control C6 glioma cell tumor mass in mice at 10 mg/kg peroral dose, days 1-15 administration; assay type: functional, Mus musculus; conditions: route oral; in short: as §2
NIH3T3 [21] = test: Growth of NIH3T3 cell colonies in soft agar with continuous treatment; assay type: functional, cell-based; conditions: Mus musculus
In short: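 Soft agar cloning used PDGF-B-transfected NIH3T3 (NIH3T3/PDGF) cells. Cells were exposed 3 days to a concentration series, then plated in soft agar with the matching compound concentration kept present. Colonies were stained and counted after two weeks. IC50; mean of two experiments, each in duplicate.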

Mus musculus [22] = test: Difference in days for treated (T) and control (C) PDGF-transfected mouse fibroblast tumors to reach 750 mg in mice at 12 mg/kg peroral dose, days 1-15 administration; assay type: functional; conditions: route oral
In short: (§4)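 Nude mice (NCr nu/nu), 18–22 g, 6–8 per group, randomized and implanted with serially passaged tumor fragments in the right axilla on day 0. Dosed by average cage weight. Vehicle was 50 mM sodium lactate buffer, pH 4.0, or a 0.5% methyl cellulose suspension for one compound. Cisplatin was given in saline. T − C is the difference in days for treated and control tumors to reach 750 mg.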

[23] = target: Platelet-derived growth factor receptor (Mus musculus, UniProt P05622+P26618); test: Inhibition of PDGF-induced autophosphorylation of PDGF-R in NIH3T3 cells
C6 [24] = test: Weight change of C6 glioma tumor cells in mice at 10 mg/kg peroral dose, days 1-15 administration; assay type: functional, Mus musculus; conditions: route oral; in short: as §1
C6 [25] = test: C6 cell growth in soft agar with discontinued treatment; assay type: functional, cell-based, Rattus norvegicus; conditions: Rattus norvegicus, C6
In short: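 C6 rat glioma cells given 3-day exposure to a concentration series, then washed free of inhibitor and plated in drug-free soft agar; colonies stained and counted after two weeks. IC50; mean of two experiments, each in duplicate.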

A-431 [26] = test: Difference in days for treated (T) and control (C) A431 cell tumors to reach 750 mg in mice at 5 mg/kg peroral dose, days 7-21 administration; assay type: functional, Mus musculus; conditions: route oral; in short: as §4
C6 [27] = test: Net reduction in tumor burden between first and last treatments of C6 glioma cell tumors in mice at 10 mg/kg peroral dose, days 1-15 administration; assay type: functional, Mus musculus; conditions: route oral; in short: as §3
SK-OV-3 [28] = test: Ratio of treated and control SKOV-3 cell tumor mass in mice at […] peroral dose, days 15-29 administration; assay type: functional; conditions: route oral
A-431 [29] = test: Weight change of A431 cell tumors in mice at 5 mg/kg peroral dose, days 7-21 administration; assay type: functional, Mus musculus; conditions: route oral; in short: as §1
MCF7 [30] = test: Net reduction in tumor burden between first and last treatments of MCF-7 cells in mice at 5 mg/kg peroral dose, days 1-15 administration; assay type: functional, Mus musculus; conditions: route oral; in short: as §3
SK-OV-3 [31] = test: Difference in days for treated (T) and control (C) SKOV-3 cell tumors to reach 750 mg in mice at […] peroral dose, days 15-29 administration; assay type: functional; conditions: route oral
Mus musculus [32] = test: Ratio of treated and control PDGF-transfected mouse fibroblast tumor mass in mice at 12 mg/kg peroral dose, days 1-15 administration; assay type: functional; conditions: route oral; in short: as §2
MCF7 [33] = test: Ratio of treated and control MCF-7 tumor mass in mice at 5 mg/kg peroral dose, days 1-15 administration; assay type: functional, Mus musculus; conditions: route oral; in short: as §2
C6 [34] = test: Difference in days for treated (T) and control (C) C6 glioma cell tumors to reach 750 mg in mice at 10 mg/kg peroral dose, days 1-15 administration; assay type: functional, Mus musculus; conditions: route oral; in short: as §4
MCF7 [35] = test: Difference in days for treated (T) and control (C) MCF-7 cell tumors to reach 750 mg in mice at 5 mg/kg peroral dose, days 1-15 administration; assay type: functional, Mus musculus; conditions: route oral; in short: as §4
A-431 [36] = test: Net reduction in tumor burden between first and last treatments of A431 cell tumors in mice at 5 mg/kg peroral dose, days 7-21 administration; assay type: functional, Mus musculus; conditions: route oral; in short: as §3

Chain of Platelet-derived growth factor receptor beta (P05622 whole entry): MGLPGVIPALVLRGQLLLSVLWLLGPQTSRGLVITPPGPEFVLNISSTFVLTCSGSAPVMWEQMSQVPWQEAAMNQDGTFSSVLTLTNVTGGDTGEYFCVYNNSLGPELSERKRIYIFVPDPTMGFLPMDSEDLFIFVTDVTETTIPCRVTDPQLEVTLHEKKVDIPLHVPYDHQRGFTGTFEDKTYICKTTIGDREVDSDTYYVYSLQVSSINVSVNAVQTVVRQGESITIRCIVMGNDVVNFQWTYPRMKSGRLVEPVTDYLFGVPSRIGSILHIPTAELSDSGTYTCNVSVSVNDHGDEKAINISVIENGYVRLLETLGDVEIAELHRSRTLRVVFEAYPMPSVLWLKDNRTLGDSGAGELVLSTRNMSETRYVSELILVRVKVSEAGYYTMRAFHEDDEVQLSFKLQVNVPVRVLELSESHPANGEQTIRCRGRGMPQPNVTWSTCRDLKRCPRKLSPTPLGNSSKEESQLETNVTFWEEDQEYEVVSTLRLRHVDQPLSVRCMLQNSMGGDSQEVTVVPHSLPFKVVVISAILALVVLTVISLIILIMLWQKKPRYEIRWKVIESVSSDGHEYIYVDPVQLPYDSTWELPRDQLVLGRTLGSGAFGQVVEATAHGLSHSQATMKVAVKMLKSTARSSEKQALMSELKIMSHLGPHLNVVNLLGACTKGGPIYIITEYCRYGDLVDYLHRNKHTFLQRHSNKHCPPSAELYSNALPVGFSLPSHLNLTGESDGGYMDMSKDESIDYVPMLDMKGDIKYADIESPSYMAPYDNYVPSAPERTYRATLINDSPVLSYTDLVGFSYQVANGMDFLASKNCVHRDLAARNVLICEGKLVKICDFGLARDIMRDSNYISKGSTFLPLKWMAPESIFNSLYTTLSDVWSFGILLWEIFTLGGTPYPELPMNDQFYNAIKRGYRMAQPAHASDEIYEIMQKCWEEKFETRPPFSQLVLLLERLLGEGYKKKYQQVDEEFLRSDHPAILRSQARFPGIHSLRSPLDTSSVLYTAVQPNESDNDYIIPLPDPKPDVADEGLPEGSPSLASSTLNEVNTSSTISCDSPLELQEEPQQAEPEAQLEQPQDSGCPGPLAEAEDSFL
Chain of Fibroblast growth factor receptor 1 (P11362 whole entry): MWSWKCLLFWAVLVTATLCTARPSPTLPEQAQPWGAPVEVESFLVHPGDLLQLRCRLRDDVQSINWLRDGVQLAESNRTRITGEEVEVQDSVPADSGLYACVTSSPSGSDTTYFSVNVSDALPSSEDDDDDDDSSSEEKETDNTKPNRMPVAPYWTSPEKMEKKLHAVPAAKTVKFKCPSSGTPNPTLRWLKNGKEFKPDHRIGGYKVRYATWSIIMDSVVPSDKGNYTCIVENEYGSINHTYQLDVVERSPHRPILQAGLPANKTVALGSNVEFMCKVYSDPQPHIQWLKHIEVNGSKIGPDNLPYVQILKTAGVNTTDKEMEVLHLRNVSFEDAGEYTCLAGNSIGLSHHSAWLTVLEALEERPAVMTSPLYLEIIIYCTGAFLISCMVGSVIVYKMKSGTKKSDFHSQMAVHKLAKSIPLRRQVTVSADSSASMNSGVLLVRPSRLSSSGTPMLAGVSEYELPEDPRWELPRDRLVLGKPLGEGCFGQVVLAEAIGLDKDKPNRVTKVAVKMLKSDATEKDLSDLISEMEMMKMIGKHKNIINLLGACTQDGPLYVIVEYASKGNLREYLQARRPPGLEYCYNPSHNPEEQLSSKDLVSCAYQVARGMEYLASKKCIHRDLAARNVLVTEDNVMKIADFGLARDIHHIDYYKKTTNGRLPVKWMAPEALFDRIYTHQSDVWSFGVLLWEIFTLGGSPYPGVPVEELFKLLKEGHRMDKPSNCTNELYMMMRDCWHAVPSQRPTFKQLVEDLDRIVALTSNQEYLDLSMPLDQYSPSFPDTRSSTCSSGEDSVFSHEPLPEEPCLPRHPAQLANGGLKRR

CCN(CC)CCOc1ccc(Nc2ncc3cc(-c4c(Cl)cccc4Cl)c(=O)n(CC)c3n2)cc1
T-C (COLO 205 [1]): 10.3 days | Weight change (Mus musculus [2]): -2.6 g | Weight change (SK-OV-3 [3]): Weight gain | IC50 [4]: 150 nM | IC50 [5]: 17 nM | Weight change (COLO 205 [6]): Weight gain | Ratio (A-431 [7]): 96% | Net cell kill (COLO 205 [8]): -0.2 log10 | Net cell kill (Mus musculus [9]): -1.2 log10 | IC50 [10]: 1 nM | IC50 (C6 [11]): 120 nM | Ratio (COLO 205 [12]): 57% | IC50 (NIH3T3 [13]): 410 nM | Weight change (HT-29 [14]): Weight gain | IC50 (C6 [15]): 350 nM | T-C (HT-29 [16]): -4.8 days | IC50 (NIH3T3 [17]): 17 nM | Weight change (MCF7 [18]): Weight gain | IC50 [19]: 30 nM | Ratio (C6 [20]): 56% | IC50 (NIH3T3 [21]): 1.5 nM | T-C (Mus musculus [22]): 5.9 days | IC50 [23]: 1.7 nM | Weight change (C6 [24]): -1.2 g | IC50 (C6 [25]): 400 nM | T-C (A-431 [26]): 3.3 days | Net cell kill (C6 [27]): -0.9 log10 | Ratio (SK-OV-3 [28]): 106% | Weight change (A-431 [29]): -2.7 g | Net cell kill (MCF7 [30]): 0.2 log10 | T-C (SK-OV-3 [31]): -0.8 days | Ratio (Mus musculus [32]): 13% | Ratio (MCF7 [33]): 51% | T-C (C6 [34]): 3 days | T-C (MCF7 [35]): 18.3 days | Net cell kill (A-431 [36]): -0.6 log10
